Assay results from ChEMBL document CHEMBL4316644, “Eudesmane Glycosides from Ambrosia artemisiifolia (Common Ragweed) as Potential Neuroprotective Agents” (J Nat Prod, 2019).
Active and inactive are the calls of the source. No cut-off for these calls is given here.

Columns and labels:
HT-22 [1] = experiment: Cytotoxicity against mouse HT22 cells assessed as reduction in cell viability at 40 uM measured after 24 hrs by MTT assay; assay type: cell-based; details: ht-22, 24 h
In short: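 Untransfected HT22 mouse hippocampal cells grown in DMEM with 10% FBS and penicillin/streptomycin, seeded at 4000 cells/well, then incubated 24 h. Compounds in DMSO, diluted in serum-free medium (final DMSO 0.1 to 0.2% v/v), applied for 24 h. MTT (2 mg/mL) added for 4 h in the dark, formazan dissolved in DMSO, absorbance read at 550 nm.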

HT-22 [2] = experiment: Neuroprotective against amyloid beta (42 residues)-induced cell death in mouse HT22 cells transfected with pEGFP-C1/Abeta42 assessed as increase in cell viability at 40 uM measured after 24 hrs by MTT assay; assay type: functional, cell-based
In short: (§1)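 HT22 cells seeded at 4000 cells/well for 2–3 h at 37 °C, 5% CO2, then transfected with 0.2 μg pEGFP-C1/Aβ42 plasmid by Lipofectamine 2000. After 10 h, compounds were added in medium, mostly at 40 μM, some at 5 μM or at 10, 20 and 40 μM. Incubation continued 24 h, then MTT (2 mg/mL) viability read-out. Mean ± SD, n = 3, versus untreated Aβ42-transfected cells.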

HT-22 [3] = experiment: Neuroprotective against amyloid beta (42 residues)-induced cell death in mouse HT22 cells transfected with pEGFP-C1/Abeta42 assessed as increase in cell viability measured after 24 hrs by MTT assay; assay type: functional, cell-based; in short: as §1
HT-22 [4] = experiment: Neuroprotective against amyloid beta (42 residues)-induced cell death in mouse HT22 cells transfected with pEGFP-C1/Abeta42 assessed as increase in fluorescence intensity at 40 uM measured after 24 hrs by fluorescence microscopic analysis; assay type: functional, cell-based
In short: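 HT22 cells grown on glass coverslips, transfected with Aβ42 plasmid for 10 h. Medium then replaced with fresh medium containing 2% FBS, with or without compounds at 40 μM, for 24 h. Cells washed once with PBS. Fluorescence and bright-field images were captured by fluorescence microscopy to view GFP condensation.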

HT-22 [5] = experiment: Neuroprotective against amyloid beta (42 residues)-induced cell death in mouse HT22 cells transfected with pEGFP-C1/Abeta42 assessed as decrease in fluorescence intensity at 40 uM measured after 24 hrs by flow cytometry
HT-22 [6] = experiment: Neuroprotective against amyloid beta (42 residues)-induced cell death in mouse HT22 cells transfected with pEGFP-C1/Abeta42 assessed as increase in cell viability up to 80 uM measured after 24 hrs by MTT assay; assay type: functional, cell-based

Compound	Activity (HT-22 [2])	further results
C=C1C(=O)O[C@@H]2[C@H]3C(C)=CC[C@H]3[C@](C)(O)C[C@H](O)[C@@H]12 [CUMAMBRIN B]	–	Activity (HT-22 [1]): Toxic
CC1=CC[C@H](OC(=O)C[C@](C)(O)CC(=O)O)[C@@]2(C)[C@@H](O)C[C@@H](C(C)C)[C@@H](O[C@@H]3O[C@H](CO)[C@@H](O)[C@H](O)[C@H]3O)[C@H]12	Active	–
C=C1CC[C@@H](O[C@@H]2O[C@H](CO)[C@@H](O)[C@H](O)[C@H]2O)[C@]2(C)CC[C@@H](C(C)C)[C@H](O)[C@@H]12	Active	–
CC(=O)O[C@@H]1C[C@H]2[C@H](C)[C@H]3OC(=O)[C@@H](C)[C@H]3CC[C@]2(C)[C@H]1OC(C)=O	Active	–
CC(=O)OC[C@H]1O[C@@H](O[C@@H]2[C@H](C(C)C)C[C@H](OC(=O)C[C@](C)(O)CC(=O)O)[C@]3(C)[C@@H](O)CC=C(C)[C@@H]23)[C@H](O)[C@@H](O)[C@@H]1O	Active	–
CC1=CC[C@H](O[C@@H]2OC[C@@H](O)[C@H](O)[C@H]2O)[C@@]2(C)[C@@H](O)C[C@@H](C(C)C)[C@@H](O[C@@H]3O[C@H](CO)[C@@H](O)[C@H](O)[C@H]3O)[C@H]12	Active	Activity (HT-22 [3]): Dose-dependent effect; Activity (HT-22 [4]): Active; Activity (HT-22 [5]): Active
C=C1CC[C@@H]2[C@](C)(CO)[C@H](O)CC[C@@]2(C)[C@@H]1C/C=C1/C(=O)OC[C@H]1O	–	Activity (HT-22 [6]): Active
CC1=CC[C@H](O)[C@@]2(C)[C@@H](O)C[C@@H](C(C)C)[C@@H](O[C@@H]3O[C@H](CO)[C@@H](O)[C@H](O)[C@H]3O)[C@H]12	Active	Activity (HT-22 [3]): Dose-dependent effect; Activity (HT-22 [4]): Active; Activity (HT-22 [5]): Active
CC1=CC[C@H](O)[C@@]2(C)[C@@H](OC(=O)C[C@](C)(O)CC(=O)O)C[C@@H](C(C)C)[C@@H](O[C@@H]3O[C@H](CO)[C@@H](O)[C@H](O)[C@H]3O)[C@H]12	Active	–
O=C(/C=C/c1ccc(O)cc1)NCCCCN(CCCNC(=O)/C=C/c1ccc(O)cc1)C(=O)/C=C/c1ccc(O)cc1	Active	–
C=C1C(=O)O[C@@H]2C[C@@H](C)[C@@H]3C[C@@H](OC(C)=O)[C@H](OC(C)=O)[C@@]3(C)C[C@H]12	–	Activity (HT-22 [1]): Toxic
C=C(C(=O)O)[C@H]1C[C@]2(C)C(=O)CC[C@]23O[C@H]1C[C@@H]3C	Active	–
